In ChEMBL document CHEMBL1687745 (Antimicrob Agents Chemother, 2009):
Converted amounts (≈) assume the structure as drawn. The source made the active and inactive calls. The rule behind the calls is not given here.

Columns and labels:
Bacillus anthracis [1] = experiment: Antimicrobial activity against Bacillus anthracis Sterne spores by broth microdilution method; assay type: functional
Bacillus anthracis [2] = experiment: Antimicrobial activity against Bacillus anthracis Sterne vegetative cells by broth microdilution method; assay type: functional
Bacillus subtilis [3] = experiment: Inhibition of DNA synthesis in Bacillus subtilis BD54 at 5 X MIC by [3H]thymidine incorporation assay; assay type: functional, organism-based
Method in brief: (§1)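 Precursors were [methyl-3H]thymidine (DNA), [5-3H]uridine (RNA), L-[4,5-3H]leucine (protein) and N-acetyl-D-[1-3H]glucosamine (cell wall). Samples taken over time, precipitated with equal volume of ice-cold 20% TCA, filtered on glass fibre, and counted. cpm plotted against time.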

Bacillus subtilis [4] = experiment: Inhibition of RNA synthesis in Bacillus subtilis BD54 at 5 X MIC by [5-3H]uridine incorporation assay; assay type: functional; method in brief: as §1
Bacillus subtilis [5] = experiment: Inhibition of protein synthesis in Bacillus subtilis BD54 at 5 X MIC by L-[4,5-3H]leucine incorporation assay; assay type: functional, organism-based; method in brief: as §1
Bacillus subtilis [6] = experiment: Inhibition of cell wall synthesis in Bacillus subtilis BD54 at 5 X MIC by N-acetyl-D-[1-3H] glucosamine incorporation assay; assay type: functional; method in brief: as §1

| SMILES | MIC (Bacillus anthracis [1]) | MIC (Bacillus anthracis [2]) | also measured |
| --- | --- | --- | --- |
| C(/C=C/c1cc2cc(C3=NCCN3)ccc2o1)=C\c1ccc(C2=NCCN2)cc1 | 18.2 µg/mL (≈ 47.6 µM) | 18.2 µg/mL (≈ 47.6 µM) | – |
| N=C(N)c1ccc(/C=C/c2cc3ccc(C(=N)N)cc3[nH]2)cc1 | 7.5 µg/mL (≈ 24.7 µM) | 15 µg/mL (≈ 49.4 µM) | – |
| N=C(N)c1ccc2oc(/C=C/c3cc4ccc(C(=N)N)cc4o3)cc2c1 | > 17 µg/mL | > 17 µg/mL | – |
| C(=C\c1cc2ccc(C3=NCCN3)cc2o1)/c1cc2ccc(C3=NCCN3)cc2o1 | 19 µg/mL (≈ 47.9 µM) | 19 µg/mL (≈ 47.9 µM) | – |
| C(=C\c1nc2ccccc2[nH]1)/c1nc2ccccc2[nH]1 | > 10 µg/mL | > 10 µg/mL | – |
| N=C(N)c1ccc(-c2cc(-c3ccc(C(=N)N)cc3)on2)cc1 | > 15 µg/mL | > 15 µg/mL | – |
| N=C(N)c1ccc2[nH]c(/C=C/c3nc4cc(C(=N)N)ccc4[nH]3)nc2c1 | > 17 µg/mL | > 17 µg/mL | – |
| N=C(N)c1ccc(-n2cc3cc(C(=N)N)ccc3n2)cc1 | > 14 µg/mL | > 14 µg/mL | – |
| CN[C@H](CC(C)C)C(=O)N[C@H]1C(=O)N[C@@H](CC(N)=O)C(=O)N[C@H]2C(=O)N[C@H]3C(=O)N[C@H](C(=O)N[C@H](C(=O)O)c4cc(O)cc(O)c4-c4cc3ccc4O)[C@H](O)c3ccc(c(Cl)c3)Oc3cc2cc(c3O[C@@H]2O[C@H](CO)[C@@H](O)[C@H](O)[C@H]2O[C@H]2C[C@](C)(N)[C@H](O)[C@H](C)O2)Oc2ccc(cc2Cl)[C@H]1O | – | – | inhibition (Bacillus subtilis [3]): Active; inhibition (Bacillus subtilis [4]): Active; inhibition (Bacillus subtilis [5]): Active; inhibition (Bacillus subtilis [6]): Active |
| O=C(Nc1ccc(C2=NCCN2)cc1)c1cc2cc(C3=NCCN3)ccc2o1 | 18 µg/mL (≈ 48.2 µM) | > 18 µg/mL | – |
| C(=C\c1cc2ccc(C3=NCCN3)cc2o1)/c1cc2ccc(C3=NCCN3)cc2[nH]1 | 4.7 µg/mL (≈ 11.9 µM) | 19 µg/mL (≈ 48 µM) | – |
| N=C(N)c1ccc(/C=C/c2cc3cc(C(=N)N)ccc3[nH]2)cc1 | 15 µg/mL (≈ 49.4 µM) | > 15 µg/mL | – |
| N=C(N)c1ccc(NC(=O)c2cc3ccc(C(=N)N)cc3o2)cc1 | > 16 µg/mL | > 16 µg/mL | – |
| O=C(N[C@H](CO)[C@H](O)c1ccc([N+](=O)[O-])cc1)C(Cl)Cl | – | – | inhibition (Bacillus subtilis [3]): Active; inhibition (Bacillus subtilis [4]): Active; inhibition (Bacillus subtilis [5]): Active; inhibition (Bacillus subtilis [6]): Active |
| N=C(N)c1ccc(-c2ccc(-c3ccc(C(=N)N)cc3)s2)cc1 | 16 µg/mL (≈ 49.9 µM) | > 16 µg/mL | – |
| N=C(N)c1ccc2cc(C(=N)N)[nH]c2c1 | > 11 µg/mL | > 11 µg/mL | – |
| N=C(N)c1ccc(-c2cc3cc(C(=N)N)ccc3s2)cc1 | > 15 µg/mL | > 15 µg/mL | – |
| Cc1cc(N)c2cc(NC(=O)Nc3ccc4nc(C)cc(N)c4c3)ccc2n1 [AMINOQUINURIDE] | 4.5 µg/mL (≈ 12.1 µM) | 17.8 µg/mL (≈ 47.8 µM) | – |
| C(=C\c1cc2cc(C3=NCCN3)ccc2o1)/c1ccc(C2=NCCN2)cc1 | 17.2 µg/mL (≈ 48.3 µM) | 17.2 µg/mL (≈ 48.3 µM) | – |
| N=C(N)N/N=C/c1ccc2cc(-c3ccc(/C=N/N=C(N)N)cc3)sc2c1 | 4.5 µg/mL (≈ 11.9 µM) | 18 µg/mL (≈ 47.6 µM) | – |
| N=C(N)c1ccc(-c2[nH]c3cc(C(=N)N)ccc3c2N)cc1 | > 15 µg/mL | > 15 µg/mL | – |

| SMILES | MIC (Bacillus anthracis [1]) | MIC (Bacillus anthracis [2]) | also measured |
| --- | --- | --- | --- |
| C(=C\c1cc2cc(C3=NCCN3)ccc2o1)/c1cc2cc(C3=NCCN3)ccc2o1 | > 19 µg/mL | > 19 µg/mL | – |
| O=C(Nc1ccc(C2=NCCN2)cc1)c1cc2ccc(C3=NCCN3)cc2o1 | > 18 µg/mL | > 18 µg/mL | – |
| N=C(N)c1ccc2[nH]c(/C=C/c3cc4ccc(C(=N)N)cc4o3)cc2c1 | 8 µg/mL (≈ 23.3 µM) | > 17 µg/mL | – |
| N=C(N)c1ccc2oc(CCc3cc4cc(C(=N)N)ccc4o3)cc2c1 | > 17 µg/mL | > 17 µg/mL | – |
| N=C(N)c1ccc(-n2nc3ccc(C(=N)N)cc3n2)cc1 | > 14 µg/mL | > 14 µg/mL | – |
| c1cc(-c2cc3ccc(C4=NCCN4)cc3[nH]2)ccc1C1=NCCN1 | > 16 µg/mL | > 16 µg/mL | – |
| OCCn1c(/C=C/c2nc3ccccc3[nH]2)nc2ccccc21 | > 12 µg/mL | > 12 µg/mL | – |
| O=C(Nc1ccc(C2=NCCN2)cc1)c1cc2ccc(C3=NCCN3)cc2[nH]1 | 8.9 µg/mL (≈ 23.9 µM) | 17.8 µg/mL (≈ 47.8 µM) | – |
| C(=C\c1cc2cc(C3=NCCN3)ccc2s1)/c1ccc(C2=NCCN2)cc1 | 17.8 µg/mL (≈ 47.8 µM) | 17.8 µg/mL (≈ 47.8 µM) | – |
| N=C(N)c1ccc(-c2nc3cc(C(=N)N)ccc3[nH]2)cc1 | > 14 µg/mL | > 14 µg/mL | – |
| C(=C\c1cc2cc(C3=NCCN3)ccc2o1)/c1cc2cc(C3=NCCN3)ccc2[nH]1 | 19 µg/mL (≈ 48 µM) | > 19 µg/mL | – |
| c1cc(-c2[nH]c3cc(C4=NCCN4)ccc3c2-c2cc3ccc(C4=NCCN4)cc3[nH]2)ccc1C1=NCCN1 | 24.9 µg/mL (≈ 48.6 µM) | 24.9 µg/mL (≈ 48.6 µM) | – |
| N=C(N)c1ccc(-c2cc3ccc(C(=N)N)cc3s2)cc1 | > 19 µg/mL | > 19 µg/mL | – |
| Cc1c(/C=C/c2cc3cc(C(=N)N)ccc3o2)oc2cc(C(=N)N)ccc12 | > 17 µg/mL | > 17 µg/mL | – |
| N=C(N)c1ccc2oc(CCc3cc4ccc(C(=N)N)cc4[nH]3)cc2c1 | 8.4 µg/mL (≈ 24.3 µM) | 8.4 µg/mL (≈ 24.3 µM) | – |
| N=C(N)c1ccc2cc(/C=C/c3cc4ccc(C(=N)N)cc4o3)oc2c1 | 8.3 µg/mL (≈ 24.1 µM) | 17 µg/mL (≈ 49.4 µM) | – |
| Nc1ccc(C2=Cc3ccc(N)cc3S2(=O)=O)cc1 | > 11 µg/mL | > 11 µg/mL | – |
| N=C(N)c1ccc(/C=C/c2cc3cc(C(=N)N)ccc3o2)cc1 | > 15 µg/mL | > 15 µg/mL | – |
| N=C(N)c1ccc2oc(/C=C/C=C/c3cc4cc(C(=N)N)ccc4o3)cc2c1 | 2.2 µg/mL (≈ 5.94 µM) | 18 µg/mL (≈ 48.6 µM) | – |
| C(/C=C/c1cc2cc(C3=NCCN3)ccc2o1)=C\c1cc2cc(C3=NCCN3)ccc2o1 | 9.9 µg/mL (≈ 23.4 µM) | 19.8 µg/mL (≈ 46.9 µM) | – |
| c1cc(-c2cc3ccc(C4=NCCN4)cc3s2)ccc1C1=NCCN1 | > 17 µg/mL | > 17 µg/mL | – |

| SMILES | MIC (Bacillus anthracis [1]) | MIC (Bacillus anthracis [2]) | also measured |
| --- | --- | --- | --- |
| Cc1c(/C=C/c2oc3ccc(C(=N)N)cc3c2C)oc2cc(C(=N)N)ccc12 | > 18 µg/mL | > 18 µg/mL | – |
| N=C(N)Nc1ccc(-c2cc3cc(NC(=N)N)ccc3s2)cc1 | 15.9 µg/mL (≈ 49 µM) | > 16 µg/mL | – |
| C(=C\c1cc2ccc(C3=NCCN3)cc2o1)/c1cc2cc(C3=NCCN3)ccc2[nH]1 | 19 µg/mL (≈ 48 µM) | > 19 µg/mL | – |
| C(=C\c1cc2cc(C3=NCCN3)ccc2[nH]1)/c1ccc(C2=NCCN2)cc1 | > 17 µg/mL | > 17 µg/mL | – |
| N=C(N)c1ccc(Oc2ccc(-c3cc4ccc(C(=N)N)cc4[nH]3)cc2)cc1 | 4 µg/mL (≈ 10.8 µM) | 4 µg/mL (≈ 10.8 µM) | – |
| C(=C\c1cc2ccc(C3=NCCN3)cc2[nH]1)/c1ccc(C2=NCCN2)cc1 | 8.6 µg/mL (≈ 24.2 µM) | > 17 µg/mL | – |
| N=C(N)c1ccc2oc(/C=C/C=C/C=C/c3cc4cc(C(=N)N)ccc4o3)cc2c1 | 2.3 µg/mL (≈ 5.8 µM) | 9.4 µg/mL (≈ 23.7 µM) | – |
| N=C(N)c1ccc(-c2[nH]c3cc(C(=N)N)ccc3c2-c2ccccc2)cc1 | 9 µg/mL (≈ 25.5 µM) | 17 µg/mL (≈ 48.1 µM) | – |
| N=C(N)c1ccc(/C=C/C=C/c2cc3cc(C(=N)N)ccc3o2)cc1 | 8.1 µg/mL (≈ 24.5 µM) | 16.1 µg/mL (≈ 48.7 µM) | – |
| C(=C\c1cc2ccc(C3=NCCN3)cc2[nH]1)/c1ccc2cc(C3=NCCN3)[nH]c2c1 | 9.3 µg/mL (≈ 23.6 µM) | 18.7 µg/mL (≈ 47.4 µM) | – |
| N=C(N)c1ccc2cc(/C=C/c3cc4ccc(C(=N)N)cc4o3)[nH]c2c1 | 2.1 µg/mL (≈ 6.12 µM) | 4.2 µg/mL (≈ 12.2 µM) | – |
| c1cc2cc(-c3cc4ccc(C5=NCCN5)cc4[nH]3)[nH]c2cc1C1=NCCN1 | 0.6 µg/mL (≈ 1.63 µM) | 1.1 µg/mL (≈ 2.99 µM) | – |
| Cc1cc2nc(/C=C/c3nc4cc(C)c(C)cc4[nH]3)[nH]c2cc1C | > 13 µg/mL | > 13 µg/mL | – |
| N=C(N)c1ccc2oc(/C=C/c3cc4cc(C(=N)N)ccc4s3)cc2c1 | 8.7 µg/mL (≈ 24.1 µM) | 17 µg/mL (≈ 47.2 µM) | – |
| C(=C\c1cc2ccc(C3=NCCN3)cc2[nH]1)/c1ccc(Oc2ccc(C3=NCCN3)cc2)cc1 | 2.6 µg/mL (≈ 5.81 µM) | 2.6 µg/mL (≈ 5.81 µM) | – |
| CO[C@H]1/C=C/O[C@@]2(C)Oc3c(C)c(O)c4c(O)c(c(/C=N/N5CCN(C)CC5)c(O)c4c3C2=O)NC(=O)/C(C)=C\C=C\[C@H](C)[C@H](O)[C@@H](C)[C@@H](O)[C@@H](C)[C@H](OC(C)=O)[C@@H]1C | – | – | inhibition (Bacillus subtilis [3]): Active; inhibition (Bacillus subtilis [4]): Active; inhibition (Bacillus subtilis [5]): Active; inhibition (Bacillus subtilis [6]): Active |
| c1cc(-c2cc3cc(C4=NCCN4)ccc3s2)ccc1C1=NCCN1 | > 17 µg/mL | > 17 µg/mL | – |
| c1cc(-c2nc3cc(-c4nc5ccc(C6=NCCN6)cc5[nH]4)ccc3[nH]2)ccc1C1=NCCN1 | 1.4 µg/mL (≈ 3.14 µM) | 22.3 µg/mL (≈ 49.9 µM) | – |
| N/C(=N\O)c1ccc2oc(/C=C/c3cc4cc(/C(N)=N/O)ccc4o3)cc2c1 | > 23 µg/mL | > 23 µg/mL | – |
